Measurements as given in ChEMBL document CHEMBL4765235, “Discovery of N-[Bis(4-methoxyphenyl)methyl]-4-hydroxy-2-(pyridazin-3-yl)pyrimidine-5-carboxamide (MK-8617), an Orally Active Pan-Inhibitor of Hypoxia-Inducible Factor Prolyl Hydroxylase 1-3 (HIF PHD1-3) for the Treatment of Anemia” (J Med Chem, 2016).
Active and inactive are the calls of the source. The calls are words filed in the database; no cut-off is given here.

Key:
[1] = In vivo inhibition of HIF-PHD2 in C57BL/6 mouse assessed as serum erythropoietin level at 50 mg/kg, iv measured after 4 hrs; format: functional
Method in brief: (§1)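 Mouse pharmacodynamic EPO assay (MoPED). Compound dosed iv; serum EPO measured 4 hr after dosing and reported in pg/mL. Minimum effective dose is the lowest dose giving EPO elevation.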

[2] = Metabolic stability in monkey liver microsomes assessed as metabolic turnover at 10 uM measured after 60 mins in presence of NADPH; format: ADME, Macaca mulatta, Microsome; conditions: rhesus monkey, read-out: Drug metabolism
Method in brief: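 Tritiated compound incubated with rat or monkey liver microsomes supplemented with NADPH; metabolic turnover monitored.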

Prolyl hydroxylase EGLN2 = Prolyl hydroxylase EGLN2 (Homo sapiens, UniProt Q96KS0); assay: Inhibition of FLAG-tagged full-length HIF-PHD1 (unknown origin) expressed in baculovirus infected Sf9 cells using 2-oxoglutarate and HIF1alpha biotinyl-DLDLEMLAPYIPMDDDFQL as peptide substrates preincubated for 30 mins followed by substrate addition and measured after 2 hrs by LANCE assay
[3] = Oral bioavailability in dog at 1 mg/kg; format: ADME, organism-based, Canis lupus familiaris; conditions: in vivo
Method in brief: (§2)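 Dog and rhesus monkey dosed 1 mg/kg po and 0.5 mg/kg iv. The iv vehicle was PEG200:12%HPCD:water (30:12:58 v/v/v); the po vehicle was Imwitor:Tween (1:1 w/w). Clearance was measured in plasma. Protein binding was measured in 100% serum.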

[4] = In vivo inhibition of HIF-PHD2 in iv dosed C57BL/6 mouse assessed as minimum effective dose causing increase in serum erythropoietin levels measured after 4 hrs; format: functional; conditions: C57BL/6, iv, read-out: MED; method in brief: as §1
[5] = Half life in rhesus monkey at 1 mg/kg, po or 0.5 mg/kg, iv; format: ADME, organism-based, Macaca mulatta; conditions: in vivo
Method in brief: (§3)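 Single-dose PK at 1 mg/kg po and 0.5 mg/kg iv. Mouse clearance is from blood; dog and rhesus clearance is from plasma. Mouse vehicle, both routes: DMSO:PEG400:water (5:40:55, v/v/v). Dog and monkey iv vehicle: PEG200:12%HPCD:water (30:12:58 v/v/v). Dog and monkey po vehicle: Imwitor:Tween (1:1 w/w).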

[6] = Oral bioavailability in rat at 2 mg/kg; format: ADME, organism-based; conditions: in vivo
[7] = Oral bioavailability in rhesus monkey at 1 mg/kg; format: ADME, organism-based, Macaca mulatta; conditions: in vivo; method in brief: as §2
[8] = In vivo inhibition of HIF-PHD2 in C57BL/6 mouse assessed as serum erythropoietin level at 100 mg/kg, iv measured after 4 hrs; format: functional; method in brief: as §1
[9] = Volume of distribution at steady state in rhesus monkey at 1 mg/kg, po or 0.5 mg/kg, iv; format: ADME, organism-based, Macaca mulatta; conditions: in vivo, read-out: Vdss; method in brief: as §2
[10] = Metabolic stability in human liver microsomes assessed as metabolic turnover at 10 uM measured after 60 mins in presence of NADPH; format: ADME, Microsome; conditions: read-out: Drug metabolism
[11] = Drug recovery in fasted bile-duct cannulated Sprague-Dawley rat urine at 5 mg/kg, po using [3H]-labeled compound measured after 48 hrs; format: ADME, organism-based; conditions: in vivo
Rattus norvegicus = species on record: Rattus norvegicus; conditions: Sprague-Dawley, dose 15.0 mg/kg
[12] = Drug recovery in fasted bile-duct cannulated Sprague-Dawley rat urine assessed as metabolically unchanged parent compound at 5 mg/kg, po using [3H]-labeled compound measured after 48 hrs; format: ADME, organism-based; conditions: in vivo
[13] = Drug metabolism in rat liver microsomes assessed as O-demethylated metabolite formation; format: ADME, Microsome
[14] = Drug metabolism in human liver microsomes assessed as O-demethylated metabolite formation; format: ADME, Microsome
[15] = Cmax in rhesus monkey at 1 mg/kg, po or 0.5 mg/kg, iv; format: ADME, organism-based, Macaca mulatta; parameters: dose 1 mg/kg; conditions: in vivo; method in brief: as §3
[16] = Half life in dog at 1 mg/kg, po or 0.5 mg/kg, iv; format: ADME, organism-based, Canis lupus familiaris; conditions: in vivo; method in brief: as §3
[17] = Cmax in dog at 1 mg/kg, po or 0.5 mg/kg, iv; format: ADME, organism-based, Canis lupus familiaris; parameters: dose 1 mg/kg; conditions: in vivo; method in brief: as §3
[18] = Cmax in Sprague-Dawley rat at 5 mg/kg, po administered as single dose measured at 6 hrs; format: ADME, organism-based; parameters: route oral, dose 5 mg/kg, time 6 hrs; conditions: in vivo
[19] = In vivo inhibition of HIF-PHD2 in C57BL/6 mouse assessed as serum erythropoietin level at 15 mg/kg, iv measured after 4 hrs; format: functional; method in brief: as §1
Cytochrome P450 1A2 = target: T1, Cytochrome P450 1A2 (Homo sapiens, UniProt P05177); assay: Inhibition of CYP1A2 (unknown origin); format: ADME
T1 sequence (P05177 whole entry): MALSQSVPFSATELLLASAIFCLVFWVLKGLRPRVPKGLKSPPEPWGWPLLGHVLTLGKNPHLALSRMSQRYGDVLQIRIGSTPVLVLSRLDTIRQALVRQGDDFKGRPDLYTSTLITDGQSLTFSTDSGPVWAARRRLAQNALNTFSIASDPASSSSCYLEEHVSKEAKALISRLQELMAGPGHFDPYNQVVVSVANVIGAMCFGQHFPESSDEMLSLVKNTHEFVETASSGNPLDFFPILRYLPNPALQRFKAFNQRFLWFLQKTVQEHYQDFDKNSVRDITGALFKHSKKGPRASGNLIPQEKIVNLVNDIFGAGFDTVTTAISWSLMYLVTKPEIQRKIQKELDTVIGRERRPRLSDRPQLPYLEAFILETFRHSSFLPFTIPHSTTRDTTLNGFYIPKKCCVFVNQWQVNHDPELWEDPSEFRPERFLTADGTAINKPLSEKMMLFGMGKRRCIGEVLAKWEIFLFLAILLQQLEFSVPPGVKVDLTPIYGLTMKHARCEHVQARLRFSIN

Cytochrome P450 2B6 = target: T2, Cytochrome P450 2B6 (Homo sapiens, UniProt P20813); assay: Inhibition of CYP2B6 (unknown origin); format: ADME
T2 sequence (P20813 whole entry): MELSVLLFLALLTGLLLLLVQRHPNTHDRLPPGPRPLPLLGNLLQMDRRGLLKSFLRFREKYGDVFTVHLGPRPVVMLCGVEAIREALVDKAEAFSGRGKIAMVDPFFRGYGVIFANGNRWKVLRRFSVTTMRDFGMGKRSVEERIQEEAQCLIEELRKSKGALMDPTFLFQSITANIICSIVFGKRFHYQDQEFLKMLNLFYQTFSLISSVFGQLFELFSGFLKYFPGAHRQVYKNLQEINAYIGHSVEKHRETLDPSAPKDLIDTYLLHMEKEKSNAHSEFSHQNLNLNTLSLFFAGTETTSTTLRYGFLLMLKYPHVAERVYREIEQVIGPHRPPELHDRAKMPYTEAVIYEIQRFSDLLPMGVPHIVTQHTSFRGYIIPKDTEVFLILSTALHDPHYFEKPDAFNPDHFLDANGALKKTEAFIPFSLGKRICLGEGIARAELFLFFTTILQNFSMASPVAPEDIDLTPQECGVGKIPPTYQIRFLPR

Cytochrome P450 3A4 = Cytochrome P450 3A4 (Homo sapiens, UniProt P08684); assay: Inhibition of CYP3A4 (unknown origin); format: ADME
[20] = Plasma clearance in rhesus monkey at 1 mg/kg, po or 0.5 mg/kg, iv; format: ADME, organism-based, Macaca mulatta; method in brief: as §2
[21] = Drug recovery in fasted bile-duct cannulated Sprague-Dawley rat feces assessed as metabolically unchanged parent compound by measuring radioactivity at 5 mg/kg, po using [3H]-labeled compound measured after 48 hrs; format: ADME, organism-based; conditions: in vivo
[22] = In vivo inhibition of HIF-PHD2 in C57BL/6 mouse assessed as serum erythropoietin level at 5 mg/kg, iv measured after 4 hrs; format: functional; method in brief: as §1

Chain of Prolyl hydroxylase EGLN2 (Q96KS0 whole entry): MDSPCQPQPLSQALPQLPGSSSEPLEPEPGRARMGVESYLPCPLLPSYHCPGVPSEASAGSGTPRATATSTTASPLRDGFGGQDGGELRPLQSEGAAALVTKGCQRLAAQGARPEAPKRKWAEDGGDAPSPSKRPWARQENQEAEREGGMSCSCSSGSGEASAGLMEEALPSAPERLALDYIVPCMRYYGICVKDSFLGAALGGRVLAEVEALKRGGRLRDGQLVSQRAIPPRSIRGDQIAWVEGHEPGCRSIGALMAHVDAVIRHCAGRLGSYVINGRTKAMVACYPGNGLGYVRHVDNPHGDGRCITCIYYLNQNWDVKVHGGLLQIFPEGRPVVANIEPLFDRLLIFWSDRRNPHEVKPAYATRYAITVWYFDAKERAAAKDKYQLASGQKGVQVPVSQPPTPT
Chain of Cytochrome P450 3A4 (P08684 whole entry): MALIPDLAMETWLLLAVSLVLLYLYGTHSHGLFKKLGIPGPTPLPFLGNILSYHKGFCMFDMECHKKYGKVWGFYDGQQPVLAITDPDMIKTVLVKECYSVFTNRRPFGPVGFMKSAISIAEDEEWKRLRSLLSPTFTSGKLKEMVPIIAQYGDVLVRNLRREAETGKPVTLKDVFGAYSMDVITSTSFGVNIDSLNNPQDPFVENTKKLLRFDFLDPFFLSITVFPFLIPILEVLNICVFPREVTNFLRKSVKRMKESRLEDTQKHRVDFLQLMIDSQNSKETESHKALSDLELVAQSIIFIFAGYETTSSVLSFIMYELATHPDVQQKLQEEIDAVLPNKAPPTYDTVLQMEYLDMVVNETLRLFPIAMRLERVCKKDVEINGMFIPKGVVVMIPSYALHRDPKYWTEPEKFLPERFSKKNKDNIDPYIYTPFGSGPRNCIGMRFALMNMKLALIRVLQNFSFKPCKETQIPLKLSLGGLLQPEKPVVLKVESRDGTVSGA

## COc1ccc(C(NC(=O)c2cnc(-c3cccnn3)nc2O)c2ccc(OC)cc2)cc1
[1]
  Activity: 18000 pg/mL
[2]
  metabolised at 1 h, 10 µM: < 10%
Prolyl hydroxylase EGLN2
  IC50: 0.001 µM
[3]
  bioavailability: 71%
[4]
  minimal effective dose: 1.5 mg/kg
[5]
  half-life: 10 h
[6]
  bioavailability: 36%
[7]
  bioavailability: 52%
[8]
  Activity: 27000 pg/mL
[9]
  Vd: 0.1 L/kg
[10]
  metabolised at 1 h, 10 µM: 34%
[11]
  Drug recovery: 26%
Rattus norvegicus
  inhibition: Active
[12]
  Drug recovery: < 10%
[13]
  Drug metabolism: Metabolite_Detected
[14]
  Drug metabolism: Metabolite_Detected
[15]
  Cmax: 17 µM
[16]
  half-life: 19 h
[17]
  Cmax: 18 µM
[18]
  Cmax: 14 µM
[19]
  Activity: 12000 pg/mL
Cytochrome P450 1A2
  IC50: > 60 µM
Cytochrome P450 2B6
  IC50: > 60 µM
Cytochrome P450 3A4
  IC50: > 60 µM
[20]
  clearance: 0.15 mL/min/kg
[21]
  Drug recovery: 90%
[22]
  Activity: 6200 pg/mL
